Reference: ChEMBL document CHEMBL1152425, “Systematic syntheses of influenza neuraminidase inhibitors: a series of carbosilane dendrimers uniformly functionalized with thioglycoside-type sialic acid moieties” (Bioorg Med Chem, 2009)

Columns and labels:
[1] = molecular target: Neuraminidase (Influenza A virus, UniProt B4URF0); assay: Inhibition of human Influenza A virus A/PR/8/34(H1N1) sialidase by fluorescence spectrophotometry; design: species or system Influenza A virus (A/Puerto Rico/8/1934(H1N1))
Neuraminidase, sequence (B4URF0 whole entry): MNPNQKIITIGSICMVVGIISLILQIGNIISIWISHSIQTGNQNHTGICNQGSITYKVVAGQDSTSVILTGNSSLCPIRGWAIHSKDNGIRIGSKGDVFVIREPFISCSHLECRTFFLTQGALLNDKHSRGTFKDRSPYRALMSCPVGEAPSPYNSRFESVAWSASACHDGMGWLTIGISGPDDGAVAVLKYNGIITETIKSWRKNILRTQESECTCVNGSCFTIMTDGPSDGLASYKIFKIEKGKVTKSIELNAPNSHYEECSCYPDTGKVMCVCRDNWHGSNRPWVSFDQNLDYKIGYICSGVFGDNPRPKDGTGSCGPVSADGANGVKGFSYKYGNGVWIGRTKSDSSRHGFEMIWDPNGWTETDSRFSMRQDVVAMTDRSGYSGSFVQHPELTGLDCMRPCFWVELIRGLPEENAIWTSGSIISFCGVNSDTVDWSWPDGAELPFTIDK
Outline: (§1)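 Influenza A virus suspension in saline (HAU = 26) as sialidase source; mixed with glycodendrimer and 4-MU-Neu5Ac (0.4 mM final) in 20 mM acetate buffer pH 5.2; 37 °C, 30 min; stopped with 100 mM carbonate buffer pH 10.7; released 4-MU fluorescence ex 355/em 460 nm. IC50 read graphically from % inhibition vs concentration, in mM per monomeric sugar unit.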

[2] = molecular target: Neuraminidase (Influenza A virus (A/Memphis/1/1971(H3N2)), UniProt P03471); assay: Inhibition of human influenza A/Memphis/1/71(H3N2) sialidase by fluorescence spectrophotometry; outline: as §1
Neuraminidase (Influenza A virus (A/Memphis/1/1971(H3N2)), UniProt P03471), sequence (P03471 whole entry): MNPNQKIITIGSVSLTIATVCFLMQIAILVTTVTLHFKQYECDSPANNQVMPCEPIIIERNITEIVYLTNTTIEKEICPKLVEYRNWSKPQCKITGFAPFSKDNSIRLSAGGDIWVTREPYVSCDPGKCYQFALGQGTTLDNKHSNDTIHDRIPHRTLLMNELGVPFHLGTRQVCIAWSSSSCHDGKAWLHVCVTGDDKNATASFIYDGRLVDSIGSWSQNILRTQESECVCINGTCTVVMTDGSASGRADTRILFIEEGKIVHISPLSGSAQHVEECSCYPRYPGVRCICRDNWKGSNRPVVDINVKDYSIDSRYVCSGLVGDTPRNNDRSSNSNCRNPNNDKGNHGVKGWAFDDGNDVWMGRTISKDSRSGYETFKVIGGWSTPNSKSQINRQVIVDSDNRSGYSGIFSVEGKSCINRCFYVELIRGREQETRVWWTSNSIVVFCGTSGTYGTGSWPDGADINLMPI

| Structure (SMILES) | IC50 [1] [mM] | IC50 [2] [mM] |
| --- | --- | --- |
| CC(=O)N[C@H]1[C@H]([C@H](O)[C@H](O)CO)O[C@@](SCCCCCSCCCOCCC[Si](CCCOCCCSCCCCCS[C@]2(C(=O)O)C[C@H](O)[C@@H](NC(C)=O)[C@H]([C@H](O)[C@H](O)CO)O2)(CCCOCCCSCCCCCS[C@]2(C(=O)O)C[C@H](O)[C@@H](NC(C)=O)[C@H]([C@H](O)[C@H](O)CO)O2)c2ccccc2)(C(=O)O)C[C@@H]1O | 5 | 5 |
| CC(=O)N[C@H]1[C@H]([C@H](O)[C@H](O)CO)O[C@@](SCCCCCSCCCOCCC[Si](CCCOCCCSCCCCCS[C@]2(C(=O)O)C[C@H](O)[C@@H](NC(C)=O)[C@H]([C@H](O)[C@H](O)CO)O2)(CCCOCCCSCCCCCS[C@]2(C(=O)O)C[C@H](O)[C@@H](NC(C)=O)[C@H]([C@H](O)[C@H](O)CO)O2)CCC[Si](CCC[Si](CCCOCCCSCCCCCS[C@]2(C(=O)O)C[C@H](O)[C@@H](NC(C)=O)[C@H]([C@H](O)[C@H](O)CO)O2)(CCCOCCCSCCCCCS[C@]2(C(=O)O)C[C@H](O)[C@@H](NC(C)=O)[C@H]([C@H](O)[C@H](O)CO)O2)CCCOCCCSCCCCCS[C@]2(C(=O)O)C[C@H](O)[C@@H](NC(C)=O)[C@H]([C@H](O)[C@H](O)CO)O2)(CCC[Si](CCCOCCCSCCCCCS[C@]2(C(=O)O)C[C@H](O)[C@@H](NC(C)=O)[C@H]([C@H](O)[C@H](O)CO)O2)(CCCOCCCSCCCCCS[C@]2(C(=O)O)C[C@H](O)[C@@H](NC(C)=O)[C@H]([C@H](O)[C@H](O)CO)O2)CCCOCCCSCCCCCS[C@]2(C(=O)O)C[C@H](O)[C@@H](NC(C)=O)[C@H]([C@H](O)[C@H](O)CO)O2)CCC[Si](CCCOCCCSCCCCCS[C@]2(C(=O)O)C[C@H](O)[C@@H](NC(C)=O)[C@H]([C@H](O)[C@H](O)CO)O2)(CCCOCCCSCCCCCS[C@]2(C(=O)O)C[C@H](O)[C@@H](NC(C)=O)[C@H]([C@H](O)[C@H](O)CO)O2)CCCOCCSCCCCCS[C@]2(C(=O)O)C[C@H](O)[C@@H](NC(C)=O)[C@H]([C@H](O)[C@H](O)CO)O2)(C(=O)O)C[C@@H]1O | 6.4 | 6.5 |
| CC(=O)N[C@H]1[C@H]([C@H](O)[C@H](O)CO)O[C@@](SCCCCCSCCCCCC(=O)NCCC[Si](CCCNC(=O)CCCCCSCCCCCS[C@]2(C(=O)O)C[C@H](O)[C@@H](NC(C)=O)[C@H]([C@H](O)[C@H](O)CO)O2)(CCCNC(=O)CCCCCSCCCCCS[C@]2(C(=O)O)C[C@H](O)[C@@H](NC(C)=O)[C@H]([C@H](O)[C@H](O)CO)O2)CCC[Si](CCC[Si](CCCNC(=O)CCCCCSCCCCCS[C@]2(C(=O)O)C[C@H](O)[C@@H](NC(C)=O)[C@H]([C@H](O)[C@H](O)CO)O2)(CCCNC(=O)CCCCCSCCCCCS[C@]2(C(=O)O)C[C@H](O)[C@@H](NC(C)=O)[C@H]([C@H](O)[C@H](O)CO)O2)CCCNC(=O)CCCCCSCCCCCS[C@]2(C(=O)O)C[C@H](O)[C@@H](NC(C)=O)[C@H]([C@H](O)[C@H](O)CO)O2)(CCC[Si](CCCNC(=O)CCCCCSCCCCCS[C@]2(C(=O)O)C[C@H](O)[C@@H](NC(C)=O)[C@H]([C@H](O)[C@H](O)CO)O2)(CCCNC(=O)CCCCCSCCCCCS[C@]2(C(=O)O)C[C@H](O)[C@@H](NC(C)=O)[C@H]([C@H](O)[C@H](O)CO)O2)CCCNC(=O)CCCCCSCCCCCS[C@]2(C(=O)O)C[C@H](O)[C@@H](NC(C)=O)[C@H]([C@H](O)[C@H](O)CO)O2)CCC[Si](CCCNC(=O)CCCCCSCCCCCS[C@]2(C(=O)O)C[C@H](O)[C@@H](NC(C)=O)[C@H]([C@H](O)[C@H](O)CO)O2)(CCCNC(=O)CCCCCSCCCCCS[C@]2(C(=O)O)C[C@H](O)[C@@H](NC(C)=O)[C@H]([C@H](O)[C@H](O)CO)O2)CCCNC(=O)CCCCCSCCCCCS[C@]2(C(=O)O)C[C@H](O)[C@@H](NC(C)=O)[C@H]([C@H](O)[C@H](O)CO)O2)(C(=O)O)C[C@@H]1O | 7.2 |  |
| CC(=O)N[C@H]1[C@H]([C@H](O)[C@H](O)CO)O[C@@](SCCCCCSCCCCCC(=O)NCCC[Si](CCCNC(=O)CCCCCSCCCCCS[C@]2(C(=O)O)C[C@H](O)[C@@H](NC(C)=O)[C@H]([C@H](O)[C@H](O)CO)O2)(CCCNC(=O)CCCCCSCCCCCS[C@]2(C(=O)O)C[C@H](O)[C@@H](NC(C)=O)[C@H]([C@H](O)[C@H](O)CO)O2)CCC[Si](C)(C)CCC[Si](CCCNC(=O)CCCCCSCCCCCS[C@]2(C(=O)O)C[C@H](O)[C@@H](NC(C)=O)[C@H]([C@H](O)[C@H](O)CO)O2)(CCCNC(=O)CCCCCSCCCCCS[C@]2(C(=O)O)C[C@H](O)[C@@H](NC(C)=O)[C@H]([C@H](O)[C@H](O)CO)O2)CCCNC(=O)CCCCCSCCCCCS[C@]2(C(=O)O)C[C@H](O)[C@@H](NC(C)=O)[C@H]([C@H](O)[C@H](O)CO)O2)(C(=O)O)C[C@@H]1O | 2.8 | 8.1 |
| CC(=O)N[C@H]1[C@H]([C@H](O)[C@H](O)CO)O[C@@](SCCCCCSCCCCCC(=O)NCCC[Si](CCCNC(=O)CCCCCSCCCCCS[C@]2(C(=O)O)C[C@H](O)[C@@H](NC(C)=O)[C@H]([C@H](O)[C@H](O)CO)O2)(CCCNC(=O)CCCCCSCCCCCS[C@]2(C(=O)O)C[C@H](O)[C@@H](NC(C)=O)[C@H]([C@H](O)[C@H](O)CO)O2)CCCNC(=O)CCCCCSCCCCCS[C@]2(C(=O)O)C[C@H](O)[C@@H](NC(C)=O)[C@H]([C@H](O)[C@H](O)CO)O2)(C(=O)O)C[C@@H]1O | 4.8 | 8.8 |
| CC(=O)N[C@H]1[C@H]([C@H](O)[C@H](O)CO)O[C@@](SCCCCCSCCCOCCC[Si](CCCOCCCSCCCCCS[C@]2(C(=O)O)C[C@H](O)[C@@H](NC(C)=O)[C@H]([C@H](O)[C@H](O)CO)O2)(CCCOCCCSCCCCCS[C@]2(C(=O)O)C[C@H](O)[C@@H](NC(C)=O)[C@H]([C@H](O)[C@H](O)CO)O2)CCC[Si](C)(C)CCC[Si](CCCOCCCSCCCCCS[C@]2(C(=O)O)C[C@H](O)[C@@H](NC(C)=O)[C@H]([C@H](O)[C@H](O)CO)O2)(CCCOCCCSCCCCCS[C@]2(C(=O)O)C[C@H](O)[C@@H](NC(C)=O)[C@H]([C@H](O)[C@H](O)CO)O2)CCCOCCCSCCCCCS[C@]2(C(=O)O)C[C@H](O)[C@@H](NC(C)=O)[C@H]([C@H](O)[C@H](O)CO)O2)(C(=O)O)C[C@@H]1O | 5 | 1.25 |
| CC(=O)N[C@H]1[C@H]([C@H](O)[C@H](O)CO)O[C@@](SCCCCCSCCC[Si](CCCSCCCCCS[C@]2(C(=O)O)C[C@H](O)[C@@H](NC(C)=O)[C@H]([C@H](O)[C@H](O)CO)O2)(CCCSCCCCCS[C@]2(C(=O)O)C[C@H](O)[C@@H](NC(C)=O)[C@H]([C@H](O)[C@H](O)CO)O2)CCC[Si](CCC[Si](CCCSCCCCCS[C@]2(C(=O)O)C[C@H](O)[C@@H](NC(C)=O)[C@H]([C@H](O)[C@H](O)CO)O2)(CCCSCCCCCS[C@]2(C(=O)O)C[C@H](O)[C@@H](NC(C)=O)[C@H]([C@H](O)[C@H](O)CO)O2)CCCSCCCCCS[C@]2(C(=O)O)C[C@H](O)[C@@H](NC(C)=O)[C@H]([C@H](O)[C@H](O)CO)O2)(CCC[Si](CCCSCCCCCS[C@]2(C(=O)O)C[C@H](O)[C@@H](NC(C)=O)[C@H]([C@H](O)[C@H](O)CO)O2)(CCCSCCCCCS[C@]2(C(=O)O)C[C@H](O)[C@@H](NC(C)=O)[C@H]([C@H](O)[C@H](O)CO)O2)CCCSCCCCCS[C@]2(C(=O)O)C[C@H](O)[C@@H](NC(C)=O)[C@H]([C@H](O)[C@H](O)CO)O2)CCC[Si](CCCSCCCCCS[C@]2(C(=O)O)C[C@H](O)[C@@H](NC(C)=O)[C@H]([C@H](O)[C@H](O)CO)O2)(CCCSCCCCCS[C@]2(C(=O)O)C[C@H](O)[C@@H](NC(C)=O)[C@H]([C@H](O)[C@H](O)CO)O2)CCCSCCCCCS[C@]2(C(=O)O)C[C@H](O)[C@@H](NC(C)=O)[C@H]([C@H](O)[C@H](O)CO)O2)(C(=O)O)C[C@@H]1O | 5 | 7 |
| CC(=O)N[C@H]1[C@H]([C@H](O)[C@H](O)CO)O[C@@](SCCCCCSCCCCCC(=O)NCCC[Si](CCCNC(=O)CCCCCSCCCCCS[C@]2(C(=O)O)C[C@H](O)[C@@H](NC(C)=O)[C@H]([C@H](O)[C@H](O)CO)O2)(CCCNC(=O)CCCCCSCCCCCS[C@]2(C(=O)O)C[C@H](O)[C@@H](NC(C)=O)[C@H]([C@H](O)[C@H](O)CO)O2)c2ccccc2)(C(=O)O)C[C@@H]1O | 2.7 | 7.1 |
| CC(=O)N[C@H]1[C@H]([C@H](O)[C@H](O)CO)O[C@@](SCCCCCSCCCOCCC[Si](CCCOCCCSCCCCCS[C@]2(C(=O)O)C[C@H](O)[C@@H](NC(C)=O)[C@H]([C@H](O)[C@H](O)CO)O2)(CCCOCCCSCCCCCS[C@]2(C(=O)O)C[C@H](O)[C@@H](NC(C)=O)[C@H]([C@H](O)[C@H](O)CO)O2)CCCOCCCSCCCCCS[C@]2(C(=O)O)C[C@H](O)[C@@H](NC(C)=O)[C@H]([C@H](O)[C@H](O)CO)O2)(C(=O)O)C[C@@H]1O | 5 | 5 |
